Source: BindingDB's records for doi:10.1016/j.ejmech.2015.10.033 (Kyungpook National University, 2015)

These compounds were tested against T1, Polyphenol oxidase 2 (Agaricus bisporus, UniProt O42713) (assay: Non-competitive inhibition of mushroom tyrosinase using L-tyrosine as substrate by Lineweaver-Burk plots analysis).
T1 sequence (O42713 whole entry): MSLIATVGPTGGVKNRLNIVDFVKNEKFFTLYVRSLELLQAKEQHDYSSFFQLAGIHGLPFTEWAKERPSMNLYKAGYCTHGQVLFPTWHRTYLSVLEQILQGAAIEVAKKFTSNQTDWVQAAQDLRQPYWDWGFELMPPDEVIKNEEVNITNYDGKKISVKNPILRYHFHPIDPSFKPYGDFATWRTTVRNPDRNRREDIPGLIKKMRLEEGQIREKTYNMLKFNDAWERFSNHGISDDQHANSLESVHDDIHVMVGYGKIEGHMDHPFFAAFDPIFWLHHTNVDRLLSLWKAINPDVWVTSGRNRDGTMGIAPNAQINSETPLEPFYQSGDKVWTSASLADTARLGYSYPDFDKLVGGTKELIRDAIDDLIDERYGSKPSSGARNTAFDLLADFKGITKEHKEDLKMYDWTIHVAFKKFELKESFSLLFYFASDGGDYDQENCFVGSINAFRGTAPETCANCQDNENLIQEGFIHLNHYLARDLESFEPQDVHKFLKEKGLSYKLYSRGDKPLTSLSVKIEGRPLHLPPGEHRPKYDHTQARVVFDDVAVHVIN
In short: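 Absorbance at 475 nm read at 30 °C in PBS with 5% DMSO. Global nonlinear Michaelis–Menten fitting over four inhibition models gave Vmax, Km, Kic and Kiu, with the model chosen by minimal χ2.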
NC(=S)c1cccnc1 [thionicotinamide] was tested, and the Ki was 4300 nM. Compound CCc1cc(C(N)=S)ccn1 [CHEBI:4885] has a Ki of 1900 nM. In the case of NC(=S)c1ccncc1, the Ki is reported as 22300 nM. Work on CCCc1cc(C(N)=S)ccn1 [Ektebin] yielded a Ki of 2400 nM. NC(=S)c1ccccc1 was tested, and the Ki was 700 nM. Compound NC(=S)c1ccccn1 has a Ki of 2700 nM.
